From article PMC2766535 (Journal of separation science, 2009)
pKd: −log10 of the molar value.

Target: human serum albumin (HSA) (Homo sapiens, UniProt P02768)
Assay: frontal analysis, high-performance affinity chromatography on immobilized HSA
Assay type: binding
How it was run: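 Fatty-acid-free HSA immobilized by Schiff base on diol silica (40 (± 2) mg HSA/g silica), packed in a 5 cm × 2.1 mm i.d. column. A column without HSA corrected for non-specific binding. Test compound (0.5 µM to 30 µM) in pH 7.4, 0.067 M potassium phosphate was applied at 0.5 mL/min, 37°C, until plateau. Detection at 260 nm; mean breakthrough times were used.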

human serum albumin (HSA), sequence (P02768 25-609): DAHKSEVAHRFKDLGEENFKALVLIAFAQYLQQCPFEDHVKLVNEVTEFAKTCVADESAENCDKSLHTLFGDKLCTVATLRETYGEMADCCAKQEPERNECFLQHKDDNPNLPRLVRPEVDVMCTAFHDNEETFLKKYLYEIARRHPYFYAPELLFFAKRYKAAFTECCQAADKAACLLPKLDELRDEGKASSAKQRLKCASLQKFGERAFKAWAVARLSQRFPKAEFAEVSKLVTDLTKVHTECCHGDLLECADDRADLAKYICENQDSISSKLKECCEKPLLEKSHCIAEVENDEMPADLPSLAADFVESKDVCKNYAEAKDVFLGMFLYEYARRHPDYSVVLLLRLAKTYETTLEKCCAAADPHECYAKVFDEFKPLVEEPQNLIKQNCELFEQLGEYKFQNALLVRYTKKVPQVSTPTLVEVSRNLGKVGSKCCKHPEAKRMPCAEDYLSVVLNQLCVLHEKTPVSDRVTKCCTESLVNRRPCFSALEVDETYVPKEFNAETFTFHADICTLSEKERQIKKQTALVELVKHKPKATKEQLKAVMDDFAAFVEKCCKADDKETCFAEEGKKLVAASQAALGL

Molecule `O=C(O)CCCc1c[nH]c2ccccc12` [Indole-3-butyric acid] has a pKd of 5.99.

Work on `OCc1c[nH]c2ccccc12` [Indole-3-methanol] yielded a pKd of 5.08.

`CC(=O)c1c[nH]c2ccccc12` [3-Acetylindole] was tested, and the pKd was 4.89.

Molecule `Cc1c[nH]c2ccccc12` [3-Methylindole] has a pKd of 4.72.

`O=C(O)CCc1c[nH]c2ccccc12` [Indole-3-propionic acid] showed a pKd of 5.04.
